≈ marks a conversion by molar mass, not a printed value.
Assays:
MecA = target: T1, MecA (Staphylococcus aureus, UniProt Q7DHH4); test: Binding affinity to against methicillin-, daptomycin-resistant, vancomycin-intermediate, beta-lactamase-positive Staphylococcus aureus 25 PBP2a by competitive binding assay
T1 sequence (Q7DHH4 whole entry): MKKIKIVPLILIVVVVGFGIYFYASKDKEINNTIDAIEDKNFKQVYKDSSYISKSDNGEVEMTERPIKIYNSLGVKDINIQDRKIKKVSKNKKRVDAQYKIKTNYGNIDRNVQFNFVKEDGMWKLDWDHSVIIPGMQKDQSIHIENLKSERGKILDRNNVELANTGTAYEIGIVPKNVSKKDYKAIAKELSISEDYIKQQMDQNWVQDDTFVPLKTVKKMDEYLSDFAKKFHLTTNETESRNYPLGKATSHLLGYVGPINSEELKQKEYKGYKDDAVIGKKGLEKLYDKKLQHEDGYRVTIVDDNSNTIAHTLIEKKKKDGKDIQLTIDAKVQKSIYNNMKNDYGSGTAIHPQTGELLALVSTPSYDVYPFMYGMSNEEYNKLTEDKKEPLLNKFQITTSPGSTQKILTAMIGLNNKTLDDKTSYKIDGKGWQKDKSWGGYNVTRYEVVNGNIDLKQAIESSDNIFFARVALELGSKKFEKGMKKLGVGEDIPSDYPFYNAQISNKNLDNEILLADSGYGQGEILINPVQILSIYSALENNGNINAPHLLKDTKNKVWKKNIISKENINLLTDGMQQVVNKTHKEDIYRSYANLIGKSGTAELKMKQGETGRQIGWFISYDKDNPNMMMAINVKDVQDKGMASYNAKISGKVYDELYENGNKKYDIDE
In short: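 MRSA strain harvested in stationary phase (OD600 >2.00). Membranes prepared by enzymatic lysis, freeze-thaw, sonication and ultracentrifugation, then preincubated with clavulanic acid 1 mg/ml. β-Lactam competition 10 min at 37°C, then Bocillin FL 40 μg/ml, 15 min at 37°C. SDS-PAGE, 520 nm imaging; IC50 = 50% inhibition of Bocillin FL labeling; 3 membrane isolations.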

Streptococcus pneumoniae [1] = test: Antibacterial activity against penicillin-resistant Streptococcus pneumoniae 2527 by macrodilution method; assay type: functional
In short: (§1)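 CLSI broth macrodilution MICs. The S. aureus set is 5 MRSA strains (hVISA, VISA, VRSA) plus 1 MSSA. The S. pneumoniae set is 7 clonally unrelated clinical isolates, categorised by penicillin G against 2006 CLSI M100-S17 criteria (resistant ≥2 μg/ml, susceptible ≤0.06 μg/ml).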

[2] = Binding affinity to methicillin-, vancomycin-resistant, beta-lactamase-positive Staphylococcus aureus 510 PBP3 by competitive binding assay
[3] = Binding affinity to penicillin-resistant Streptococcus pneumoniae 3413 PBP1B by competitive binding assay
In short: (§2)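 Whole pneumococcal cells were grown to OD600 0.3 in Todd-Hewitt broth plus 0.5% yeast extract, then resuspended in 50 mM NaPO4, pH 7.0. Cells at 10^8 to 5 × 10^8 CFU/ml were exposed to β-lactam for 10 min at 37°C, alongside a reference without drug. They were then labeled with 10 μg/ml Bocillin FL for 15 min at 37°C. Proteins were resolved by SDS-PAGE and fluorescence read at 520 nm. IC50 was taken as 50% inhibition of Bocillin FL binding, from 2 experiments.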

Staphylococcus aureus [4] = test: Antibacterial activity against methicillin-, vancomycin-resistant, beta-lactamase-positive Staphylococcus aureus 510 by macrodilution method; assay type: functional; in short: as §1
Streptococcus pneumoniae [5] = test: Antibacterial activity against penicillin-susceptible Streptococcus pneumoniae 1076 by macrodilution method; assay type: functional; in short: as §1
[6] = Binding affinity to methicillin-resistant, vancomycin-intermediate, beta-lactamase-positive Staphylococcus aureus 1287 PBP1 by competitive binding assay
[7] = Binding affinity to methicillin-, vancomycin-susceptible Staphylococcus aureus ATCC 29213 PBP1 by competitive binding assay
In short: (§3)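 MSSA grown in brain heart infusion broth and harvested at OD600 0.3–0.4. Lysed with lysozyme, lysostaphin, DNase I, freeze-thaw and sonication; membranes collected at 100,000 × g. Membranes (100 μg protein) incubated with β-lactam 10 min at 37°C, then Bocillin FL 40 μg/ml, 15 min at 37°C. SDS-PAGE, fluorescence at 520 nm. IC50 is 50% inhibition of Bocillin FL binding; 3 membrane isolations.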

[8] = Binding affinity to penicillin-resistant Streptococcus pneumoniae 24 PBP3 by competitive binding assay; in short: as §2
[9] = Binding affinity to methicillin-, vancomycin-susceptible Staphylococcus aureus ATCC 29213 PBP4 by competitive binding assay
In short: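 S. aureus grown in brain heart infusion broth and harvested at OD600 0.3 to 0.4. Membranes were prepared by lysozyme/lysostaphin/DNase I treatment, freeze-thaw, sonication and ultracentrifugation. Membranes (100 μg total protein) were preincubated with β-lactam for 10 min at 37°C, then labeled with 40 μg/ml Bocillin FL for 15 min at 37°C. SDS-PAGE with fluorescence imaging at 520 nm. IC50 is 50% inhibition of Bocillin FL binding; 3 membrane isolations.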

[10] = Binding affinity to methicillin-, vancomycin-susceptible Staphylococcus aureus ATCC 29213 PBP2 by competitive binding assay; in short: as §3
Streptococcus pneumoniae [11] = test: Antibacterial activity against penicillin-resistant Streptococcus pneumoniae 1564 by macrodilution method; assay type: functional; in short: as §1
Staphylococcus aureus [12] = test: Antibacterial activity against methicillin-, daptomycin-resistant, vancomycin-intermediate, beta-lactamase-positive Staphylococcus aureus 25 by macrodilution method; assay type: functional; in short: as §1
Staphylococcus aureus [13] = test: Antibacterial activity against methicillin-, vancomycin-susceptible Staphylococcus aureus ATCC 29213 by macrodilution method; assay type: functional; in short: as §1
Streptococcus pneumoniae [14] = test: Antibacterial activity against penicillin-resistant Streptococcus pneumoniae 1394 by macrodilution method; assay type: functional; in short: as §1
Staphylococcus aureus [15] = test: Antibacterial activity against methicillin-resistant, vancomycin-intermediate, beta-lactamase-positive Staphylococcus aureus 1287 by macrodilution method; assay type: functional; in short: as §1
[16] = Binding affinity to methicillin-resistant, vancomycin-intermediate, beta-lactamase-positive Staphylococcus aureus 1287 PBP4 by competitive binding assay

Compound | IC50 (MecA) [µM] | MIC (Streptococcus pneumoniae [1]) [µg/mL] | IC50 [2] [µg/mL] | IC50 [3] [µg/mL] | MIC (Staphylococcus aureus [4]) [µg/mL] | MIC (Streptococcus pneumoniae [5]) [µg/mL] | IC50 [6] [µg/mL] | IC50 [7] [µg/mL] | IC50 [8] [µg/mL] | IC50 [9] [µg/mL] | IC50 [10] [µg/mL] | MIC (Streptococcus pneumoniae [11]) [µg/mL] | MIC (Staphylococcus aureus [12]) [µg/mL] | MIC (Staphylococcus aureus [13]) [µg/mL] | MIC (Streptococcus pneumoniae [14]) [µg/mL] | MIC (Staphylococcus aureus [15]) [µg/mL] | IC50 [16] [µg/mL]
CO/N=C(\C(=O)N[C@@H]1C(=O)N2C(C(=O)O)=C(COC(C)=O)CS[C@H]12)c1csc(N)n1 [CEFOTAXIME] | 1.1 | 0.015 (≈ 0.0329 µM) | 0.25 (≈ 0.549 µM) | 4 (≈ 8.78 µM) | > 64 | 0.03 (≈ 0.0659 µM) | 1 (≈ 2.2 µM) | 0.25 (≈ 0.549 µM) | 0.1 (≈ 0.22 µM) | > 8 | 0.25 (≈ 0.549 µM) | 32 (≈ 70.3 µM) | > 64 | 2 (≈ 4.39 µM) | 4 (≈ 8.78 µM) | 4 (≈ 8.78 µM) | > 128
CO/N=C(\C(=O)N[C@@H]1C(=O)N2C(C(=O)O)=C(CSc3nc(=O)c(O)nn3C)CS[C@H]12)c1csc(N)n1 [CEFTRIAXONE] | 0.451 | 0.03 (≈ 0.0541 µM) | 0.25 (≈ 0.451 µM) | 4 (≈ 7.21 µM) | > 64 | 0.03 (≈ 0.0541 µM) | 1 (≈ 1.8 µM) | 0.25 (≈ 0.451 µM) | 0.25 (≈ 0.451 µM) | > 8 | 0.25 (≈ 0.451 µM) | 32 (≈ 57.7 µM) | > 64 | 2 (≈ 3.61 µM) | 2 (≈ 3.61 µM) | 8 (≈ 14.4 µM) | > 128
CC1(C)S[C@@H]2[C@H](NC(=O)Cc3ccccc3)C(=O)N2[C@H]1C(=O)O [PENICILLIN G] | 12 | 2 (≈ 5.98 µM) | 4 (≈ 12 µM) |  | 32 (≈ 95.7 µM) | 0.03 (≈ 0.0897 µM) | 4 (≈ 12 µM) | 4 (≈ 12 µM) |  | > 8 | 8 (≈ 23.9 µM) | 16 (≈ 47.8 µM) | 64 (≈ 191 µM) | 1 (≈ 2.99 µM) | 4 (≈ 12 µM) | 32 (≈ 95.7 µM) | 4 (≈ 12 µM)

Source: ChEMBL document CHEMBL1255453, “Affinity of ceftaroline and other beta-lactams for penicillin-binding proteins from Staphylococcus aureus and Streptococcus pneumoniae” (Antimicrob Agents Chemother, 2010)
